High-throughput results: PubChem, several laboratories
STAT1 inh: inhibitors of IFN-gamma induced STAT1 signaling; NIH 3T3 STAT1-luciferase reporter, luminescence; inhibition, % at 5.5 µM; hit rate 0.35% among 200,000; AID 920;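 active means inhibition above a set limit, the mean inhibition across all tested compounds plus 3 SD, cut at about 34% in these data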
STAT3 blocker: STAT3 signaling inhibition; U3A cells, IL-6 STAT3-luciferase reporter, luminescence; host cell line lacks STAT1; inhibition, % at 5.5 µM; hit rate 0.89% among 190,000; AID 862;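 active means inhibition above the mean inhibition across all screened compounds plus 3 SD, cut at about 44% in these data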
APP 5'UTR act: APP 5'UTR luciferase reporter activation; SH-SY5Y APP 5'UTR luciferase reporter, luminescence; zero percent = DMSO vehicle wells; activation, % at 2 µM; hit rate 1% among 190,000; AID 1276;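 active means activation above a set limit, based on mean plus 3 SD of controls, cut at about 140% in these data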
NF-kB expr up: NF-kB expression increase, human neuronal cells; NF-kB reporter expression; hits give high values; fold change at 12.5 µM; hit rate 1.6% among 190,000; AID 1239; in the data active means fold change above about 3.3
STAT3 activator: activators of IL-6 induced STAT3 signaling | activation (% of control), % at 5.6 µM | AID 871 | hit rate 0.91% among 190,000 | U3A cells, IL-6 STAT3-luciferase reporter, luminescence; 100% = signal with IL-6 EC80 alone;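 active means activation above the screen-wide mean of compound activation plus 3 SD, cut at about 130% in these data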
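Test system: Human STAT1-deficient U3A cells with stable STAT3-luciferase reporter | Also added: Interleukin-6, 33 ng/mL | Timing: Compound pre-incubation 1 h before IL-6, then 6 h stimulation at 37 °C | Technique: Luciferase reporter luminescence | Read-out: Percent of IL-6-only median luminescence | Benchmarks: IL-6-only wells as 100% reference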
STAT1 activator: increases IFN-gamma driven STAT1 reporter signal; NIH 3T3 STAT1-luciferase reporter, luminescence; 100% = IFN-gamma alone, no compound; activation (% of control), % at 5.5 µM; hit rate 2.6% among 200,000; AID 932;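 active means activation above the screen-wide mean activation plus 3 SD, cut at about 130% in these data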
Numbers stand for hits; – = inactive; · = no result given. Sampled rows, rich in hits. Any-hit rate of the full collection: about 4.9%.

SMILES	STAT1 inh	STAT3 blocker	APP 5'UTR act	NF-kB expr up	STAT3 activator	STAT1 activator
Cn1c(-c2ccccc2)c(/C=N/NC(=O)c2cccnc2)c2ccccc21	–	–	–	–	–	131.1
COc1ccc(NS(=O)(=O)c2c(F)cc(F)c(Cl)c2F)cc1S(=O)(=O)N1CCCCC1	–	–	–	–	–	–
c1ccc(-c2nc(C3CCCCC3)no2)cc1	–	–	–	–	–	–
Cc1ccc(C(=O)N/N=C2\CCCc3ccccc32)c(C)c1	–	–	–	–	–	128.8
NC(=O)c1ccc(NC(=O)c2ccc(CN3CCOCC3)cc2)cc1	–	–	–	–	–	–
Cc1nc(C)c(/C(O)=C/c2nc3ccccc3oc2=O)s1	–	–	–	4.75	–	–
CCc1ccc(C2c3[nH]c4ccccc4c3CCN2C(=O)CN2CCN(CC)CC2)cc1 (stereo not drawn)	–	–	–	–	134	–
Cc1cc(C)nc(N/N=C/c2c[nH]c3ccccc23)n1	–	–	–	–	–	–
N#Cc1c(NC(=O)/C=C/c2ccco2)sc2c1CCCC2	–	–	–	–	154	174
COc1ccc(Nc2nc(C)c(-c3ccccc3)s2)cc1	–	–	–	–	–	156
O=C(O)C1Cc2[nH]cnc2C(c2cccc([N+](=O)[O-])c2)N1 (stereo not drawn)	–	–	–	–	–	–
O=C(COC(=O)c1ccc(Cl)cc1O)NC(=O)C1CCCCC1	–	–	–	–	–	–
Cc1ccc(C(C(=O)Nc2ccc3c(c2)OCO3)N(C)C(=O)/C=C\c2ccc3c(c2)OCO3)cc1 (stereo not drawn)	–	–	–	–	–	–
O=C(Nc1nnc(-c2ccccc2F)s1)C1CCCO1 (stereo not drawn)	–	–	–	–	–	141
Cc1cccc(-c2cc3nc4c(c(N5CCC6(CC5)OCCO6)n3n2)CCCC4)c1	–	–	–	·	–	–
Nc1cc(=O)[nH]c(SCC(=O)NNC(=O)Cc2ccccc2)n1	–	–	–	–	–	–
c1ccc(OCc2nc3ccccc3s2)cc1	–	–	–	4.3	–	141
COc1cc(C2C(C#N)=C(N)Oc3cc(N)ccc32)cc(OC)c1OC (stereo not drawn)	–	–	–	3.7	–	–
COc1ccc(N(C)C(=O)Nc2ccc3nsnc3c2)cc1	–	–	–	–	–	–
Cc1ccc2nc(N3CC(=O)Nc4ccccc43)nc(-c3ccccc3)c2c1	–	–	–	–	–	–
C/C=C/COC(=O)c1[nH]c2c(c1C)C(=O)CC(c1ccco1)C2 (stereo not drawn)	–	–	–	–	–	–
COc1ccc(-c2csc(Nc3ccc(C)cn3)n2)cc1	–	–	–	·	–	138.7
CCCNC(=O)C1CNc2ccccc2O1 (stereo not drawn)	–	–	–	–	134	–
Cc1ccc2c(c1)sc[n+]2Cc1ccccc1	–	–	–	–	–	135
Cc1ccc(/C=N/c2sc3c(c2C(N)=O)CCCC3)o1	–	–	–	–	–	146
SMILES	STAT1 inh	STAT3 blocker	APP 5'UTR act	NF-kB expr up	STAT3 activator	STAT1 activator
O/N=C/c1cc(Cl)ccc1OCc1cccc2ccccc12	–	–	–	–	–	–
Cc1cc(C(=O)CN2CCCC2)c(C)n1-c1ccc(Cl)cc1	–	–	–	–	–	–
COc1ccc(-c2nc3cc([N+](=O)[O-])ccc3o2)cc1	–	–	170	5.2	–	150
COc1cc(C)c(/C=C(\C#N)C(=O)Nc2cccc(C)c2)cc1C(C)C	–	–	·	–	–	–
Clc1ccc(OCc2cn3ccccc3n2)c2ncccc12	–	–	–	–	–	144.7
COC(=O)C1C(=O)c2c([nH]c(C(=O)OC3CCCC3)c2C)CC1C (stereo not drawn)	–	–	–	3.42	–	144.2
CCOC(=O)c1c(C)sc(Sc2ccc(Cl)cc2[N+](=O)[O-])c1OC	–	–	–	–	–	–
Cc1cccc(-n2c(C)cc(/C=N\NC(=O)c3ccco3)c2C)c1	–	–	–	–	–	145.2
Clc1nc(-c2ccccc2)cc(-c2ccc(Br)cc2)n1	–	–	–	·	137.8	–
COc1ccccc1C/C(N)=N/OC(=O)COc1cccc(C)c1C	–	–	–	–	–	–
COC(=O)c1cc(OC)c(OC)cc1NC(=S)N1CCN(C/C=C/c2ccccc2)CC1	–	–	–	–	–	–
